Measured values from ChEMBL document CHEMBL4007410, “Fluorinated Chaperone-β-Cyclodextrin Formulations for β-Glucocerebrosidase Activity Enhancement in Neuronopathic Gaucher Disease” (J Med Chem, 2017).
The source made the active and inactive calls. The calls are words filed in the database; no cut-off is given here.

Columns and labels:
[1] = species: Homo sapiens; assay: Chaperone activity assessed as enhancement of GCase N370S/84GG mutant enzyme in fibroblasts derived from type 1 gaucher disease patient […] prior to addition of 4-methylumbelliferyl beta-D-glucopyranoside as substrate in presence of beta-cyclodextrin by luminescence spectrophotometry relative to control
[2] = species: Homo sapiens; assay: Inhibition of human lysosomal beta-hexosaminidase assessed as formation of 4-methylumbelliferone from 4-methylumbelliferyl N-acetyl-beta-D-glucosaminide up to 200 uM by luminescence spectrophotometry
Outline: (§1)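 Cells were scraped into ice-cold water (10⁶ cells/mL), sonicated and centrifuged, and protein was quantified. Lysate in 0.1% Triton X-100 was incubated at 37 °C with the matching 4-MU-conjugated glycoside in 0.1 M citrate, pH 4.5, with increasing chaperone or βCD-complex concentrations up to 200 μM. Reactions were stopped with glycine-NaOH, pH 10.7, and read at ex 340/em 460 nm.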

[3] = species: Homo sapiens; assay: Inhibition of human lysosomal alpha-galactosidase assessed as formation of 4-methylumbelliferone from 4-methylumbelliferyl alpha-D-galactopyranoside up to 200 uM by luminescence spectrophotometry; outline: as §1
[4] = Critical micellar concentration of the compound measured after 1 hr by pyrene fluorescence excitation spectral analysis
Outline: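 Pyrene fluorescence method: pyrene at 0.6 μM final in water, iminosugar from 1180 to 4.3·10⁻³ μM, equilibrated 1 h at 37 °C. Emission was read at 375 nm. The I339/I335 excitation intensity ratio tracked the band shift, giving the CMC.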

[5] = Competitive inhibition of bovine liver beta-glucosidase assessed as formation of 4-methylumbelliferone from 4-methylumbelliferyl […] by Lineweaver-Burk Plot analysis; design: species or system Bos taurus
[6] = target: Lysosomal alpha-glucosidase (Homo sapiens) (UniProt P10253); assay: Inhibition of human lysosomal alpha-glucosidase assessed as formation of 4-methylumbelliferone from 4-methylumbelliferyl alpha-D-glucopyranoside by luminescence spectrophotometry; outline: as §1
[7] = target: T1, Lysosomal acid glucosylceramidase (Homo sapiens, UniProt P04062); assay: Inhibition of human GCase assessed as formation of 4-methylumbelliferone from […] at pH 7 in presence of beta-cyclodextrin by luminescence spectrophotometry
T1 sequence (P04062 whole entry): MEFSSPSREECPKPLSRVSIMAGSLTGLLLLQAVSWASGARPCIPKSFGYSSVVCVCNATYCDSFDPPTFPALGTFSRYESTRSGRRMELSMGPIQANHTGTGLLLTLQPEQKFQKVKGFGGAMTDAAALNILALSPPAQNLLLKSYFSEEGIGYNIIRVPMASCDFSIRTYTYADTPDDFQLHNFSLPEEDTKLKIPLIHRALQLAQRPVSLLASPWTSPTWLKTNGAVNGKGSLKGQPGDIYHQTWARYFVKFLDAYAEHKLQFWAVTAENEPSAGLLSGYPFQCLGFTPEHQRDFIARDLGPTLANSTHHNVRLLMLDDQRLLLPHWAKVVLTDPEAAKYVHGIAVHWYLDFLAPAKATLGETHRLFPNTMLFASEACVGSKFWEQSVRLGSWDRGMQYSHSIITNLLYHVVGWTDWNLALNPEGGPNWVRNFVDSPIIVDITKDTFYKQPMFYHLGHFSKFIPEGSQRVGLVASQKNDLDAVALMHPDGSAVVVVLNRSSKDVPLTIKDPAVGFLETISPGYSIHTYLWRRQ

[8] = target: T2, Beta-mannosidase (Homo sapiens) (UniProt O00462); assay: Inhibition of human lysosomal beta-mannosidase assessed as formation of 4-methylumbelliferone from 4-methylumbelliferyl […] up to 200 uM in presence of beta-cyclodextrin by luminescence spectrophotometry; outline: as §1
T2 sequence (whole entry): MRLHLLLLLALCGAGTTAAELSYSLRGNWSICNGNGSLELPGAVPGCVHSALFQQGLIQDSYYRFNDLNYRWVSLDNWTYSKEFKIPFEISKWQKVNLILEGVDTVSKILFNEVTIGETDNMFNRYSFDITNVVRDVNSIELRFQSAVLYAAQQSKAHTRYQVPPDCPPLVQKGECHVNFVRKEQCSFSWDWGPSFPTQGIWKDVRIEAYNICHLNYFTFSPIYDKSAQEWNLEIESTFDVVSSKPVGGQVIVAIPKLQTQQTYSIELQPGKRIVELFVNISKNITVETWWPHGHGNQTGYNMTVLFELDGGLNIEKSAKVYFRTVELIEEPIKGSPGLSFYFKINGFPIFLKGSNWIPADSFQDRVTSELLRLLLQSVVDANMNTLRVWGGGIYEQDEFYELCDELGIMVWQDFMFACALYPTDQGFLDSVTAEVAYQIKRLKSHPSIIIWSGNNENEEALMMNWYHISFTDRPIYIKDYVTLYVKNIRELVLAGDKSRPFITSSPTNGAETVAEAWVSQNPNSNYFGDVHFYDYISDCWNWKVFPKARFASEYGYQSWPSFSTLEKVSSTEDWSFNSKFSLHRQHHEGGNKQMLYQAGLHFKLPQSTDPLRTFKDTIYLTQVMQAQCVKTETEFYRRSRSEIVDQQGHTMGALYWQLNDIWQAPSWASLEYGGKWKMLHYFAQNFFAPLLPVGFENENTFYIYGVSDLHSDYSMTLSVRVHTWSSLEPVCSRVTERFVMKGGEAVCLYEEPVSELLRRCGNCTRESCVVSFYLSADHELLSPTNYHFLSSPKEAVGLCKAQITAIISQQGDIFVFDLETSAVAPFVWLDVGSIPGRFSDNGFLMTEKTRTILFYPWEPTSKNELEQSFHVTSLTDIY

[9] = system: Saccharomyces cerevisiae; assay: Inhibition of yeast isomaltase at 2 mM using beta-D-glycopyranoside after 10 to 30 mins in presence of beta-cyclodextrin by spectrophotometry
Outline: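 Commercial glycosidases were assayed with o-nitrophenyl (E. coli β-galactosidase) or p-nitrophenyl glycoside substrate near KM. Buffer was phosphate, or phosphate-citrate for mannosidases and amyloglucosidase, at each enzyme's optimal pH. Enzyme was added last. Incubation ran 10-30 min at 37 °C (55 °C for amyloglucosidase), then was quenched with 1 M Na2CO3 and read at A405. Free compounds were tested up to 1 mM; 1:1 βCD complexes up to 2 mM.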

fold change (FC) [1]	inhibition [2]	inhibition [3]	Ki [5]	inhibition [6]	Ki [7]	inhibition [8]	inhibition [9]	Compound	CMC [4]
1.5 to 1.7	inactive	inactive	330 nM	inactive	600 nM	Active	inactive	O=C(CCC(F)(F)C(F)(F)C(F)(F)C(F)(F)C(F)(F)C(F)(F)F)NCCCCCCCCCNC(=S)N1[C@@H]2CO[C@H]1[C@H](O)[C@@H](O)[C@@H]2O	15 µM
1.5 to 1.7	inactive	inactive	6400 nM	inactive	300 nM	Active	inactive	O=C(CCC(F)(F)C(F)(F)C(F)(F)C(F)(F)F)NCCCCNC(=S)N1[C@@H]2CO[C@H]1[C@H](O)[C@@H](O)[C@@H]2O	393 µM
–	inactive	inactive	1100 nM	inactive	90 nM	Active	inactive	O=C(CCC(F)(F)C(F)(F)C(F)(F)C(F)(F)C(F)(F)C(F)(F)F)NCCCCNC(=S)N1[C@@H]2CO[C@H]1[C@H](O)[C@@H](O)[C@@H]2O	31.6 µM
1.5 to 1.7	inactive	inactive	340 nM	inactive	900 nM	Active	inactive	O=C(CCC(F)(F)C(F)(F)C(F)(F)C(F)(F)F)NCCCCCCCCCNC(=S)N1[C@@H]2CO[C@H]1[C@H](O)[C@@H](O)[C@@H]2O	37.5 µM
